According to ChEMBL document CHEMBL4513216, “Probing the Open Global Health Chemical Diversity Library for Multistage-Active Starting Points for Next-Generation Antimalarials” (ACS Infect Dis, 2020):

test: Toxicity liver stage against HepG2, at 10uM; format: cell-based; design: test concentration 10 uM, cell line HepG2-A16-CD81EGFP; conditions: human, HepG2-A16-CD81EGFP cells; read-out: INHIBITION
Method in brief: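 Uninfected HepG2-A16-CD81EGFP cells, 3 × 10^3 per well, 1536-well, plated on prespotted compound at 10 μM final, parasite-free screening media added to match infected plates; puromycin 10 μM positive, DMSO 0.5% negative; run in parallel with 48 h PbLuc assay at 37 °C, 5% CO2; viability by CellTiter-Glo luminescence, normalized to controls.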

SMILES	cytotoxicity at 10 µM [%]
O=C(c1cnccn1)N1CCN(Cc2cccnc2)c2ncccc2C1	-1.52
CCOCCOC(C)C(=O)NCc1ccc(N2CCCCC2)cc1 (configuration not stated)	11.6
CCc1cc(NC(=O)C2CCCN(C(=O)NCC(C)C)C2)[nH]n1 (configuration not stated)	-4.56
COc1ccc(-c2nnc(SC(C)C(=O)NCC(C)C)[nH]2)c(OC)c1 (configuration not stated)	83.5
Cc1ccc(S(=O)(=O)NC(=O)C2(c3ccccc3)CCC2)c(C)c1	13.5
COCC1CN(CCc2ccc(OC)c(OC)c2)Cc2c1cnn2C (configuration not stated)	-105
CC(=O)NCCNC(=O)CCn1c(C)cc2ccccc21	6.26
CC(C)Oc1ccccc1-c1cc(CN)ccc1F	-2.69
COc1cccc2c1OCC(C(=O)NCCn1nc(C)c(Cl)c1C)C2 (configuration not stated)	-5.89
CCn1cc(-c2cncn2CCc2ccc3c(c2)OCCO3)cn1	18.7
CN(Cc1cn2c(n1)CN(CC1CCOC1)CC2)Cc1ccco1 (configuration not stated)	-82.9
COC[C@]1(O)CCN(C(=O)c2ccc(CN(C)C)o2)CC1(C)C	4.35
Cc1cccc(NC(=O)CN(C)C(=O)c2scnc2C)n1	-3.79
CN(C)S(=O)(=O)N1CCCC(c2nccnc2-c2cccc(Cl)c2)C1 (configuration not stated)	8.23
CCCc1noc(C(C)N(CC)Cc2ccco2)n1 (configuration not stated)	7.3
O=C(CCCc1cn[nH]c1)N1C[C@@H](CN2CCCC2)C[C@H](CO)C1	-8.96
CCOc1cccc2c1OCC(C(=O)NS(=O)(=O)c1ccc(Cl)cc1)=C2	-11.1
CCCc1nc(CNCC2CCCN2c2cccnn2)no1 (configuration not stated)	-9.52
CCn1ccnc1C1CCN(Cc2cccc(Cl)c2)CC1	-9.45
CCNC(=O)c1ccc(NC2CCOC3(CCCCC3)C2)nn1 (configuration not stated)	-3
O=C1COC2(CCN(Cc3nccs3)CC2)CN1CC1CC1	4.38
O=C1NCC(C(=O)N(Cc2ccc(C(F)(F)F)cc2)C2CC2)N1 (configuration not stated)	4.54
Cc1ccc(CN(C)C(=O)c2cc(Cn3ccnc3C(C)C)[nH]n2)o1	0.073

SMILES	cytotoxicity at 10 µM [%]
Cc1nc(C)n(CC2CCCN2CC(=O)NC2CCOCC2)n1 (configuration not stated)	-4.43
CCN(CC)Cc1ccccc1NCc1c(C)noc1C	-2.04
CNS(=O)(=O)c1cccc(C(C)NCc2ccsc2)c1 (configuration not stated)	2.45
CC(C)(C)CCN1CCC(c2nnc(Cn3cccn3)n2C2CC2)CC1	8.19
COc1ccccc1CN(Cc1nc(CC(C)C)no1)C1CC1	4.93
CC1(C)C(C(=O)NCCC2CN(Cc3c[nH]cn3)CCO2)C1(C)C (configuration not stated)	-3.67
COCCN(C)C(C)c1cccc(S(N)(=O)=O)c1 (configuration not stated)	-28
Cc1nc(C(=O)N2CCN(c3ccc(Cl)c(Cl)c3)CC2)cs1	2.35
Cc1nc(CN(C)C)cc(N2CCCC(COc3ccc(F)cc3)C2)n1 (configuration not stated)	-7.4
COc1cccc(CNCc2cccnc2-n2cccn2)c1OC	2.86
CCN1CCN(C(C)CNC(=O)Nc2nnc(C)s2)CC1 (configuration not stated)	-12.2
COC(=O)[C@@H]1CN(C(=O)Nc2ccccc2)CCN1C(C)=O	4.23
CN(C)C(=O)CO[C@H]1CN(Cc2ccoc2)[C@@H]2COC[C@H]12	6.17
COCCN(C)CC1CCCN1S(=O)(=O)c1cccc(F)c1F (configuration not stated)	4.93
COc1ccccc1CC(=O)N(CCN1CCOCC1)Cc1ccco1	2.91
COCCn1nc(C(=O)N2CCOCC2C)ccc1=O (configuration not stated)	-8.97
CNc1nc(CNC(=O)Nc2ccc([S+](C)[O-])c(F)c2)cs1 (configuration not stated)	-12.2
Cc1cnn(CC2CN(Cc3nc(-c4cccnc4)no3)CCO2)c1 (configuration not stated)	-20.5
Cc1cnn(CCC(=O)N2CCN(c3ccc(C#N)cn3)CC2)c1	-0.417
CC(C)NC(=O)[C@@H]1C[C@@H]2CCN(Cc3ccoc3)C[C@H]2O1	-109
CN(Cc1ccco1)C(=O)CN1CCCCC1Cn1cncn1 (configuration not stated)	3.61
O=c1n(Cc2ncccn2)nc(C2CCNCC2)n1-c1ccccc1	-9.62
O=S(=O)(c1cncc(F)c1)N1CCSC2(CCCCC2)C1	9.48

SMILES	cytotoxicity at 10 µM [%]
NC(=O)C1(CCCc2ccncc2)CCCN1 (configuration not stated)	-21.5
COCC1(Nc2nc(C)nc3c2cnn3C)CCCC1	37.4
CCn1c(C)cc(C(=O)N2CCCC(c3nc(C)no3)C2)c1C (configuration not stated)	-3.39
Cc1nocc1C(=O)N1CCOC2(COCCN(CC3CC3)C2)C1 (configuration not stated)	3.42
CC1Cc2ccccc2N1C(=O)Cn1nc(-c2cccs2)ccc1=O (configuration not stated)	-9.08
COC(=O)CNC(=O)CC1COc2ccc(C(=O)N(C)C)cc2N1C (configuration not stated)	-8.8
CCN(CC1CN(Cc2ccccn2)CCO1)c1cccnn1 (configuration not stated)	-6.95
CC(C)c1cc(C(=O)NCCn2nnc3ccccc32)no1	-1.95
Cc1nc(CCNC(=O)NC2CCN(c3ncccn3)CC2)cs1	-11.8
O=C(c1sccc1C1CC1)N1CCN(Cc2cscn2)CC1	1.97
Cc1cc(C(=O)NC(C)c2nnn[nH]2)c2ccc(C)c(C)c2n1 (configuration not stated)	-10.7
O=C(CN1CCS(=O)(=O)CC1)Nc1ccc(N2CCCC2)nc1	10.3
COCCNC(=O)N1CCOCC1c1c(C)nn(C)c1C (configuration not stated)	-8.18
CN1CCC(CNC(=O)c2cccc(CN3CCCCCC3)c2)C1 (configuration not stated)	-5.39
CCN1CCN(C(=O)c2cc(F)cc3nc(C)c(C)nc23)CC1	-2.25
Cc1ccc(-c2noc(CN3CCCC(Cn4cncn4)C3)n2)cc1 (configuration not stated)	-7.12
O=C(NCCn1ccnc1)N1CCCC1c1ccncc1 (configuration not stated)	-10.9
O=S(=O)(NCCc1ccccc1F)N1CCOCC1	-1.7
Cc1ccccc1-c1cc(NC(=O)Cn2ccccc2=O)n(C)n1	3.8
COc1ccc(OC)c(C(=O)N2C[C@@H]3CC[C@H]2CN(C)C3)c1	4.61
CN(CC(N)=O)S(=O)(=O)c1ccc(F)cc1Cl	-11.9
COc1cc2c(cc1OC)CCN(C(=O)Cn1nc(C)cc1C)CC2	2.63
Cc1ccccc1-c1cncc(C2CCN(C(C)C)CC2)n1	1.2

SMILES	cytotoxicity at 10 µM [%]
O=C(Cc1ccncc1)N(CCO)CCSc1ccc(Cl)cc1	2.59
CN(Cc1nnc(C2CC2)o1)C1CCN(CCCc2cnn(C)c2)C1 (configuration not stated)	5.27
CC(NC(=O)NCCC1=CCCCC1)c1nncn1C (configuration not stated)	-11.7
CCN1CCC2(CC1)CC(NCc1cccc(C)n1)c1ccccc1O2 (configuration not stated)	-1.46
Cc1nc2c(c(NCc3cc4ccccc4s3)n1)CCNCC2	-48.3
CN(Cc1cccs1)C(=O)c1ccc(N2CCOCC2)c(F)c1	-5.56
CCCN(C1CCc2ccccc2C1)S(C)(=O)=O (configuration not stated)	0.595
CCn1ncc2c(C(F)(F)F)cc(-c3cnn(C)c3)nc21	3.67
C=C(C)COc1ccc(C(CC(=O)OC)c2oc(C)cc(=O)c2O)cc1 (configuration not stated)	-9.24
Cc1nnc2n1CCN(C(C(=O)NC(C)C)c1ccccc1)C2 (configuration not stated)	-5.92
CC(O)CN1CCN(C(=O)c2cccc3[nH]ncc23)CC1 (configuration not stated)	-20.5
c1cnn(-c2ccc(CN3CCCC(Cn4cncn4)C3)cc2)c1 (configuration not stated)	-2.63
CCNC(=O)[C@@H]1C[C@@H](N)CN1Cc1ccc(-c2ccccc2C#N)o1	-50.1
COC(=O)CC(c1ccc(OC)c(OC)c1)c1oc(C)cc(=O)c1O (configuration not stated)	16.8
O=C(NCCn1cccc1)C1CCCN(C2CCCC2)C1 (configuration not stated)	0.301
O=C1NCC2(CCCN(C(=O)Nc3ccc4scnc4c3)CC2)O1 (configuration not stated)	-5.59
CNS(=O)(=O)Cc1ccc(CNC(=O)c2ccccn2)cc1	-0.945
CC(NC(=O)CSCC#N)c1ccc(Cl)cc1 (configuration not stated)	-2.13
NC(=O)C1CCN(c2ccc3cc(Br)ccc3n2)C1 (configuration not stated)	7.87
CC(C)C(=O)N1CCC(NC2CCSCC2)C1 (configuration not stated)	-3.54
O=C(c1ccncc1)N1C[C@H]2CC[C@@H](C1)N(S(=O)(=O)c1cccnc1)C2	-3.51
COCCNC(=O)NCc1cc(-c2ccncc2)n(C2CCCC2)n1	-8.71
COC(=O)N1CCN(Cc2csc(-c3ncccn3)n2)CC1	-7.53

SMILES	cytotoxicity at 10 µM [%]
O=C(NCCNS(=O)(=O)N1CCCCCC1)c1ncccc1O	-6.11
O=C1CSC(C(F)(F)F)c2c(O)nn(C3CCCC3)c2N1 (configuration not stated)	3.49
Cn1cnc2c1CCN(CCOc1ccc3c(c1)CCC(=O)N3)C2	-4.48
NC(=O)CN1C(=O)CO[C@H]2CN(Cc3ccc(F)c(F)c3)C[C@H]21	2.44
Cc1ccccc1N1CCCN(c2ccncn2)CC1	24.9
CS(=O)(=O)Nc1cccc(CNC(=O)c2cccs2)c1	3.86
Cc1cccc2c1nc(COCC(=O)O)n2-c1cnc(N)cn1	0.238
Cc1cccc(C(=O)N2CCCCC2c2ccc(CN(C)C)cc2)n1 (configuration not stated)	-19.5
CC(NC(=O)N(C)Cc1ccc2c(c1)OCO2)c1nncn1C (configuration not stated)	-1.31
CCc1nc(C2CCCN2Cc2ccno2)no1 (configuration not stated)	2.52
Cn1cncc1C(=O)N1CCCC(c2ccn[nH]2)C1 (configuration not stated)	-4.78
COc1c(Br)cc(Cl)cc1NCc1c(C)noc1C	12.8
Cc1nc(C)c(C(=O)N2CCCN(Cc3cnn(C)c3)CC2)s1	-9.58
Cc1ccc(C(=O)N2C[C@@H]3CC[C@H]2CN(S(=O)(=O)N(C)C)C3)c(O)c1	3.41
O=C(NC[C@H]1OC[C@@H](NC2CCOCC2)[C@@H]1O)c1cccs1	-1.6
CCNC(=O)Cc1ccc(NC(=O)NC(CC)c2ccncc2)cc1 (configuration not stated)	-3
O=C(NCc1ccccn1)[C@]12COC[C@H]1CN(Cc1ccccc1F)C2	6.81
O=C(CCN1C(=O)CCC1=O)Nc1ccc(Oc2ccc(Cl)cc2)nc1	-23.5
O=C(c1cccc(S(=O)(=O)NCCc2ccccn2)c1)N1CCOCC1	-0.764
CCn1cncc1CN1CCN(CC2(c3ccc(C)cc3)CC2)CC1	-10.7
